We go through 29 molecules from ChEMBL document CHEMBL1212853, “New chloro,fluorobenzylindole derivatives as integrase strand-transfer inhibitors (INSTIs) and their mode of action” (Bioorg Med Chem, 2010).

Data set [1] deals with Human immunodeficiency virus 1. Kind of data set: Antiviral activity against HIV1 infected in human MT4 cells assessed as inhibition of virus-induced cytopathic effect. It is filed as functional, organism-based. The following applies: Human immunodeficiency virus 1, MT4. The method in brief:
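MT-4/MTT assay: MT-4 cells were infected with 100–300 CCID50 of an HIV-1 IIIB stock, titrated on MT-4 cells, in the presence of fivefold serial compound dilutions. Cell protection from virus-induced cytopathic effect was read spectrophotometrically as MTT reduction to formazan by viable cells. EC50 is the concentration giving 50% protection. Averages ± SD.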

Data set [2] addresses T1, Human immunodeficiency virus type 1 integrase (Human immunodeficiency virus 1, UniProt Q7ZJM1).
Data set [3] has as its target T1, Human immunodeficiency virus type 1 integrase. This is another data set of the same source.
Data set [4] concerns MT4. The data set can be described thus: Cytotoxicity against human MT4 cells by MTT assay. The format is cell-based. A digest of the protocol: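 Run in parallel with the antiviral MT-4/MTT assay, using fivefold serial compound dilutions. Viability was read spectrophotometrically as MTT reduction to formazan by mitochondrial dehydrogenase. CC50 is the concentration reducing MT-4 viability by 50%. Averages ± SD.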

A short description of data set [5]: Selectivity index, ratio of CC50 for human MT4 cells to EC50 for HIV1 cells. The format is toxicity, cell-based. The settings on record: read-out: Selectivity Index. A digest of the protocol:
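MT-4/MTT assay in human MT-4 lymphocytes. Cells were infected with 100–300 CCID50 of HIV-1 strain IIIB, titrated on MT-4 cells, in the presence of fivefold serial compound dilutions. Viability was read spectrophotometrically as MTT reduced to formazan. EC50 is 50% protection against virus-induced cytopathic effect; CC50 was determined in parallel. SI is calculated as CC50/EC50.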

Bounds are passed on as bounds.

T1 sequence (Q7ZJM1 whole entry): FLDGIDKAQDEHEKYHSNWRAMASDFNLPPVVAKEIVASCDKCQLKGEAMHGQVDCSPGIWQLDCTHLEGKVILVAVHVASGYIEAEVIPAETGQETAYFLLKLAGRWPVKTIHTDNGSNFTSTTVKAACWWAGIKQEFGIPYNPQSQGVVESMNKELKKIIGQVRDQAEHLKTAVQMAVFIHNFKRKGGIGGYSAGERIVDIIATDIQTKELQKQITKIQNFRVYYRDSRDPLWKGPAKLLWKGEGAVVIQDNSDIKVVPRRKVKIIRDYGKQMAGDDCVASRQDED

`COc1cccc2c1c(C(=O)/C=C(\O)C(=O)O)cn2Cc1ccc(F)cc1Cl`: the EC50 in data set [1] was 4.3 µM; in data set [4], 47.2 µM. In addition, the IC50 in data set [2] was 0.54 µM; in data set [3] it was 0.06 µM. In addition, the selectivity ratio in data set [5] turned out to be 11.

In the case of `COc1cccc2c1c(C(=O)/C=C(\O)C(=O)O)cn2Cc1ccc(Cl)cc1F`, the 50% effective concentration (EC50) in data set [1] is above 22.5 µM; in data set [4], 23 µM. The IC50 in data set [2] was determined as 2.53 µM; in data set [3], 5.52 µM. Moreover, the selectivity ratio in data set [5] was below 1.

With `CCOC(=O)/C(O)=C/C(=O)c1cn(Cc2ccc(F)cc2Cl)c2cccc(OC)c12`, the values for the concentration giving a half-maximal response (EC50) in data set [1] and in data set [4] were 4.06 µM and 51.4 µM, respectively. For the same molecule, the figures for the IC50 in data set [2] and in data set [3] were 1.74 µM and 2.56 µM, respectively. Moreover, the selectivity ratio in data set [5] came out at 13.

For the molecule `CCOC(=O)/C(O)=C/C(=O)c1cn(Cc2cc(F)ccc2Cl)c2cccc(OC)c12`, the figures for the EC50 in data set [1] and in data set [4] were 16.4 µM and 39.6 µM, respectively. The IC50 in data set [2] was 2.7 µM; in data set [3], 2.94 µM. The selectivity ratio in data set [5] is 3.

Regarding `COc1cccc2c1c(C(=O)/C=C(\O)C(=O)O)cn2Cc1cc(Cl)ccc1F`, the EC50 in data set [1] was 4.17 µM; in data set [4] it was 10.8 µM. Besides, the figures for the IC50 in data set [2] and in data set [3] were 0.32 µM and 0.09 µM, respectively. Also, in data set [5], the selectivity ratio amounted to 3.

Take `CCOC(=O)/C(O)=C/C(=O)c1cn(Cc2c(F)cccc2Cl)c2cccc(OC)c12`: the half-maximal effective concentration (EC50) is 4.66 µM in data set [1] and 25.4 µM in data set [4]. Also, the IC50 in data set [2] came to 2.86 µM; in data set [3], 1.2 µM. Also, the selectivity ratio in data set [5] amounted to 5.

In data set [4], `COc1cc2c(cc1Cc1cccc(Cl)c1F)c(=O)c(C(=O)O)cn2[C@H](CO)C(C)C` came in with an EC50 of 2.12 µM.

On to `COc1cccc2c1c(C(=O)/C=C(\O)C(=O)O)cn2Cc1cc(F)ccc1Cl`, for which the results for the concentration for a half-maximal effect (EC50) in data set [1] and in data set [4] were 3.3 µM and 26.3 µM, respectively. For the same molecule, the half-inhibitory concentration (IC50) in data set [2] was 0.42 µM; in data set [3], 0.27 µM. Further, the selectivity ratio in data set [5] stood at 8.

Regarding `COc1cccc2c1c(C(=O)/C=C(\O)C(=O)O)cn2Cc1ccc(Cl)c(F)c1`, the EC50 in data set [1] was above 23.3 µM; in data set [4], 23.3 µM. Further, the IC50 in data set [2] was 3.33 µM; in data set [3], 4.58 µM. Further, the selectivity ratio in data set [5] is below 1.

Consider `CCOC(=O)/C(O)=C/C(=O)c1cn(Cc2ccc(Cl)cc2)c2cccc(OC)c12`, for which the concentration for a half-maximal effect (EC50) in data set [1] and in data set [4] was 41.3 µM throughout. Also, the half-maximal inhibitory concentration (IC50) in data set [2] is 5.78 µM; in data set [3], 8.26 µM. Further, the selectivity ratio in data set [5] amounted to 1.

`CCOC(=O)/C(O)=C/C(=O)c1cn(Cc2cc(F)cc(Cl)c2)c2cccc(OC)c12`: the EC50 in data set [1] was determined as 4.27 µM; in data set [4] it was 58.2 µM. In addition, the results for the half-inhibitory concentration (IC50) in data set [2] and in data set [3] were 1.3 µM and 3.17 µM, respectively. Also, in data set [5], the selectivity ratio worked out at 14.

Take `COc1cccc2c1c(C(=O)/C=C(\O)C(=O)O)cn2Cc1ccc(F)c(Cl)c1`: the EC50 in data set [1] came out at 0.43 µM; in data set [4], 31.7 µM. Besides, the IC50 in data set [2] stood at 0.04 µM; in data set [3], 0.12 µM. In addition, the selectivity ratio in data set [5] came out at 74.

Take `COc1cccc2c1c(C(=O)/C=C(\O)C(=O)O)cn2Cc1c(F)cccc1Cl`: the EC50 in data set [1] worked out at 0.56 µM; in data set [4], 62 µM. For the same molecule, the IC50 in data set [2] was 0.53 µM; in data set [3], 0.13 µM. The selectivity ratio in data set [5] was found to be 111.

For `CCOC(=O)/C(O)=C/C(=O)c1cn(Cc2cccc(Cl)c2)c2cccc(OC)c12`, the EC50 in data set [1] was 3.25 µM; in data set [4], 52.9 µM. Moreover, the 50% inhibitory concentration (IC50) in data set [2] was determined as 4.78 µM; in data set [3], 2.89 µM. For the same molecule, the selectivity ratio in data set [5] is 17.

As for `CCOC(=O)/C(O)=C/C(=O)c1cn(Cc2ccc(Cl)cc2F)c2cccc(OC)c12`, the figures for the EC50 in data set [1] and in data set [4] were above 17 µM and 17 µM, respectively. For the same molecule, the IC50 in data set [2] came to 1.15 µM; in data set [3], 3.32 µM. In data set [5], the selectivity ratio was below 1.

`COc1cccc2c1c(C(=O)/C=C(\O)C(=O)O)cn2Cc1cc(F)cc(Cl)c1`: the concentration for a half-maximal effect (EC50) in data set [1] came out at 0.52 µM; in data set [4] it was 32.1 µM. Besides, the IC50 stood at 0.24 µM in data set [2] and 0.25 µM in data set [3]. The selectivity ratio in data set [5] was determined as 62.

As for `COc1cccc2c1c(C(=O)/C=C(\O)C(=O)O)cn2Cc1cccc(F)c1Cl`, the 50% effective concentration (EC50) in data set [1] is 0.36 µM; in data set [4], 6.5 µM. The IC50 in data set [2] worked out at 5.24 µM; in data set [3] it was 12.7 µM. In data set [5], the selectivity ratio turned out to be 18.

`COc1cccc2c1c(C(=O)/C=C(\O)C(=O)O)cn2Cc1ccc(F)cc1`: a half-maximal effect in data set [4] (EC50) was put at 41.1 µM. In addition, the selectivity ratio in data set [5] is 70.

In the case of `CCOC(=O)/C(O)=C/C(=O)c1cn(Cc2ccc(F)c(Cl)c2)c2cccc(OC)c12`, the EC50 worked out at 1.87 µM in data set [1] and 49.3 µM in data set [4]. Further, the figures for the IC50 in data set [2] and in data set [3] were 0.36 µM and 0.07 µM, respectively. Besides, the selectivity ratio in data set [5] stood at 26.

With `CCOC(=O)/C(O)=C/C(=O)c1cn(Cc2cc(Cl)ccc2F)c2cccc(OC)c12`, the half-maximal effective concentration (EC50) in data set [1] and in data set [4] was 18.1 µM throughout. For the same molecule, the IC50 came out at 1.61 µM in data set [2] and 0.89 µM in data set [3]. Also, the selectivity ratio in data set [5] was 1.

Consider `COc1cccc2c1c(C(=O)/C=C(\O)C(=O)O)cn2Cc1ccc(Cl)cc1`, for which the concentration for a half-maximal effect (EC50) in data set [1] turned out to be 20.6 µM; in data set [4] it was 33.5 µM. Besides, the concentration for half-maximal inhibition (IC50) stood at 1.02 µM in data set [2] and 0.59 µM in data set [3]. The selectivity ratio in data set [5] was found to be 2.

With `COc1cccc2c1c(C(=O)/C=C(\O)C(=O)O)cn2Cc1cccc(Cl)c1F`, the results for the EC50 in data set [1] and in data set [4] were 0.43 µM and 15 µM, respectively. For the same molecule, the IC50 in data set [2] was found to be 0.74 µM; in data set [3] it was 0.03 µM. In addition, the selectivity ratio in data set [5] stood at 35.

Consider `COc1cccc2c1c(C(=O)/C=C(\O)C(=O)O)cn2Cc1ccccc1Cl`, for which the concentration for a half-maximal effect (EC50) in data set [1] came to 0.42 µM; in data set [4], 27 µM. The half-inhibitory concentration (IC50) in data set [2] was 0.71 µM; in data set [3], 0.52 µM. The selectivity ratio in data set [5] is 64.

Take `CCOC(=O)/C(O)=C/C(=O)c1cn(Cc2cccc(Cl)c2F)c2cccc(OC)c12`: the EC50 in data set [1] is 2.31 µM; in data set [4] it was 46.9 µM. The IC50 in data set [2] amounted to 1.37 µM; in data set [3], 0.74 µM. For the same molecule, the selectivity ratio in data set [5] is 20.

For `Cc1nnc(C(=O)NC(C)(C)c2nc(C(=O)NCc3ccc(F)cc3)c(O)c(=O)n2C)o1`, the EC50 in data set [4] was above 18 µM.

For the molecule `CCOC(=O)/C(O)=C/C(=O)c1cn(Cc2ccc(Cl)c(F)c2)c2cccc(OC)c12`, the EC50 in data set [1] was above 63.7 µM; in data set [4], 63.7 µM. The half-maximal inhibitory concentration (IC50) in data set [2] stood at 5.05 µM; in data set [3], 20.4 µM. Further, the selectivity ratio in data set [5] was below 1.

Regarding `COc1cccc2c1c(C(=O)/C=C(\O)C(=O)O)cn2Cc1cccc(Cl)c1`, the 50% effective concentration (EC50) in data set [1] came to 0.64 µM; in data set [4], 30.2 µM. For the same molecule, the results for the IC50 in data set [2] and in data set [3] were 0.13 µM and 0.03 µM, respectively. Also, the selectivity ratio in data set [5] came out at 47.

Take `CCOC(=O)/C(O)=C/C(=O)c1cn(Cc2cccc(F)c2Cl)c2cccc(OC)c12`: the EC50 in data set [1] turned out to be 2.52 µM; in data set [4] it was 18.5 µM. The 50% inhibitory concentration (IC50) is 1.39 µM in data set [2] and 9.2 µM in data set [3]. In data set [5], the selectivity ratio was 7.

For `CCOC(=O)/C(O)=C/C(=O)c1cn(Cc2ccccc2Cl)c2cccc(OC)c12`, the EC50 in data set [1] is 2.51 µM; in data set [4], 34.5 µM. Besides, the figures for the IC50 in data set [2] and in data set [3] were 13.1 µM and 0.73 µM, respectively. The selectivity ratio in data set [5] was determined as 14.

One may read the EC50 as the concentration giving half of the maximal effect. A word on the IC50: it is the concentration that gives 50% inhibition.
